Results from ChEMBL document CHEMBL5506013, “Mitochondria-Selective Dicationic Small-Molecule Ligand Targeting G-Quadruplex Structures for Human Colorectal Cancer Therapy” (J Med Chem, 2024).
The source made the active and inactive calls. The calls are words filed in the database; no cut-off is given here.

Tests used:
Cell membrane = experiment: Induction of mitochondrial membrane potential depolarization in human HCT-116 cells assessed as […] in TMRE fluorescence incubated for 48 hrs by TMRE staining based analysis; format: cell membranes; conditions: dose <= 4.0 µM
HCT-116 [1] = experiment: Downregulation of COX2 mRNA level in human HCT-116 cells at 0 to 4 uM measured after 48 hrs by qRT-PCR analysis; format: functional, cell-based; conditions: dose 0-4 µM
DNA [2] = experiment: Binding affinity to SS19 DNA (non-G4 DNA) (unknown origin) assessed as dissociation constant measured upto 150 secs by isothermal titration calorimetry assay; format: nucleic-acid assay
[3] = Toxicity in BALB/c nude mouse assessed as change in body weight at 5 mg/kg, iv administered every two days for 16 days; format: organism-based; conditions: in vivo, 384 h, time 16 day
Summary of the method: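 Male Balb/c nude mice bearing HCT116 xenografts, 6 per group, given PBS or ligand 5 mg/kg intravenously every two days. Body weight tracked over 16 days.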

HCT-116 [4] = experiment: Downregulation of ATP6 mRNA level in human HCT-116 cells at 0 to 4 uM measured after 48 hrs by qRT-PCR analysis; format: functional, cell-based; conditions: dose 0-4 µM
PANC-1 = experiment: Antiproliferative activity against human PANC-1 cells measured after 48 hrs by MTT assay; format: functional, cell-based; conditions: PANC-1, 48 h
Summary of the method: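 Cells exposed to the ligands for 48 h. Viability was read by MTT, and the IC50 was derived from the response.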

HCT-116 [5] = experiment: Antitumor activity against human HCT-116 cells xenografted in Balb/c nude mouse model assessed as reduction in tumor weight at 5 mg/kg, iv administered every two days for 16 days relative to control; format: functional; design: scale not given: the % may be the effect or the level left; conditions: time 16 day
Summary of the method: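 Male Balb/c nude mice carrying HCT116 xenografts, 6 per group. Dosing was intravenous every two days at 5 mg/kg, with a PBS-injected control group. Body weight and tumour growth were tracked. Tumours were excised and weighed after 16 days.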

[6] = Drug localization in human HCT-116 cells overexpressing […] by measuring red foci at 4 uM incubated for 1 hr by hoechst33342 staining based analysis; format: ADME, cell-based; conditions: hct-116, 1 h
HCT-116 [7] = experiment: Downregulation of COX2 protein level in human HCT-116 cells at upto 4 uM incubated for 48 hrs by Western blot analysis; format: functional, cell-based
Quadruplex DNA [8] = experiment: Binding affinity to Mito 29 G4 DNA (unknown origin) assessed as change in melting temperature at 5 uM by circular dichroism spectroscopic analysis; format: nucleic-acid assay
[9] = Drug localization in human HCT-116 cells transfected with Cy5-mito 0.5-16 G4 DNA at 4 uM incubated for 1 hr by hoechst33342 staining based analysis; format: ADME, cell-based; conditions: hct-116, 1 h
Summary of the method: (§1)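 HCT116 cells transfected with Cy5-labelled DNA (excitation 635 nm) for 24 h. Ligand 4 uM added for 1 h, then Hoechst33342 1 uM for 30 min. Colocalization of ligand with Cy5 quantified by Pearson r from confocal images.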

[10] = Toxicity in BALB/c nude mouse assessed as change in red blood cell count at 5 mg/kg, iv administered every two days for 16 days; format: organism-based; conditions: in vivo, 384 h, time 16 day
Summary of the method: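 HCT116 xenograft-bearing male Balb/c nude mice (6/group) dosed iv at 5 mg/kg every two days or with PBS. Whole blood collected at sacrifice on day 16 for hematology parameters.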

Quadruplex DNA [11] = experiment: Binding affinity to mito 0.5-16 G4 DNA (unknown origin) assessed as increase in fluorescence intensity by fluorescence spectrophotometric analysis; format: nucleic-acid assay
Summary of the method: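 Oligonucleotides were pre-annealed at 95 °C for 10 min, then cooled slowly. Ligand (5 uM) was mixed with 20 uM DNA in buffer. Emission was collected over 550–800 nm, and enhancement was taken at 650 nm as F/F0.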

Quadruplex DNA [12] = experiment: Binding affinity to mito 81 G4 DNA (unknown origin) assessed as dissociation constant measured upto 150 secs by isothermal titration calorimetry assay; format: nucleic-acid assay
HCT-116 [13] = experiment: Induction of mitochondrial dysfunction in human HCT-116 cells assessed as decrease in ATP production at upto 4 uM incubated for 3 hrs by Seahorse XFe24 analyzer; format: functional, cell-based
Summary of the method: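 Seahorse Mito-stress and glycolysis stress tests on HCT116 cells treated with ligand for 3 h. Oxygen consumption rate and extracellular acidification rate recorded.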

DNA [14] = experiment: Binding affinity to HP19 DNA (non-G4 DNA) (unknown origin) assessed as dissociation constant measured upto 150 secs by isothermal titration calorimetry assay; format: nucleic-acid assay
HCT-116 [15] = experiment: Downregulation of ATP8 mRNA level in human HCT-116 cells at 0 to 4 uM measured after 48 hrs by qRT-PCR analysis; format: functional, cell-based; conditions: dose 0-4 µM
HCT-116 [16] = experiment: Induction of DNA damage in human HCT-116 assessed as increase in tail length at upto 4 uM incubated for 72 hrs in presence of MitoTEMPO by comet assay; format: functional, cell-based
[17] = Drug localization in human HCT-116 cells by measuring red foci at 4 uM incubated for 1 hr in presence of MitoPDS by hoechst33342 staining based analysis; format: ADME, cell-based; conditions: hct-116, 1 h
Summary of the method: (§2)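 Pretreatment of live HCT116 cells: FCCP 1 uM for 20 min, cyclosporin A 1 uM for 24 h, DMOG 100 uM for 24 h, or MitoPDS at several concentrations for 3 h (applied after dye loading). Cells loaded with ligand 4 uM (excitation 488 nm) for 1 h and Hoechst33342 1 uM for 30 min. Red foci counted by confocal imaging in 100 cells. Mean ± SEM, t test.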

HCT-116 [18] = experiment: Induction of ROS production in human HCT-116 cells assessed as upregulation of ROS level measured after 48 hrs by mito-sox staining based analysis; format: functional, cell-based; conditions: dose <= 4.0 µM
[19] = Drug localization in lysosome of living human HCT-116 cells assessed as colocalization at 4 uM incubated for 1 hr by lyso-tracker blue staining based analysis; format: ADME, subcellular; conditions: hct-116, 1 h
[20] = Drug localization in human HCT-116 cells by measuring red foci at 4 uM incubated for 1 hr in presence of cyclosporin A by hoechst33342 staining based analysis; format: ADME, cell-based; conditions: hct-116, 1 h; summary of the method: as §2
[21] = Drug localization in human HCT-116 cells transfected with Cy5-SS19 non G4 DNA at 4 uM incubated for 1 hr by hoechst33342 staining based analysis; format: ADME, cell-based; conditions: hct-116, 1 h; summary of the method: as §1
HCT-116 [22] = experiment: Induction of cell cycle arrest in human HCT-116 cells assessed as accumulation of cells at G0/G1 phase measured after 72 hrs by PI staining based flow cytometry analysis; format: functional; conditions: dose 1-4 µM
Summary of the method: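 HCT116 cells treated at 0-4 uM for 72 h. Cell-cycle distribution measured by flow cytometry and G0/G1 percentage recorded.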

HCT-116 [23] = experiment: Induction of apoptosis in human HCT-116 cells at upto 4 uM measured after 72 hrs by annexin V-BUV396 and 7-AAD staining based flow cytometry analysis (reference value: 2.64%); format: functional; conditions: up to 4 µM
Summary of the method: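 HCT116 cells treated at 0-4 uM for 72 h, stained with Annexin V-BUV396 and 7-AAD, and the apoptotic fraction quantified by flow cytometry.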

HCT-116 [24] = experiment: Inhibition of glycolysis in human HCT-116 cells assessed as reduction in glucose consumption at upto 4 uM measured after 3 hrs by Seahorse XFe24 analyzer; format: functional, cell-based
HCT-116 [25] = experiment: Antitumor activity against human HCT-116 cells assessed as increase in beta-galactosidase activity at upto 4 uM measured after 72 hrs relative to control; format: functional; conditions: up to 4 µM
Summary of the method: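 HCT116 cells were treated for 72 h across 0–4 uM. β-Galactosidase activity was then measured against untreated control. Data are given as mean ± SEM, with significance by t test.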

Quadruplex DNA [26] = experiment: Binding affinity to Mito 0.5-16 G4 DNA (unknown origin) assessed as change in melting temperature at 5 uM by circular dichroism spectroscopic analysis; format: nucleic-acid assay

Compound: C(=C\c1ccc2ccccc2[n+]1CCCCCCCC[n+]1c(/C=C/c2ccc(N3CCCCC3)cc2)ccc2ccccc21)/c1ccc(N2CCCCC2)cc1.[I-].[I-]
- Activity (Cell membrane): Dose-Dependent Effect
- Activity (HCT-116 [1]): Active
- Kd (DNA [2]): > 4.7 µM
- Activity [3]: Non-Toxic
- Activity (HCT-116 [4]): Active
- IC50 (PANC-1): 24.8 µM
- Activity (HCT-116 [5]): 70%
- Drug uptake [6]: Active
- Activity (HCT-116 [7]): Active
- ΔTm (Quadruplex DNA [8]): 3.6 °C
- Drug uptake [9]: Active
- Activity [10]: Non-Toxic
- Activity (Quadruplex DNA [11]): Active
- Kd (Quadruplex DNA [12]): 0.06 µM
- Activity (HCT-116 [13]): Active
- Kd (DNA [14]): > 4.7 µM
- Activity (HCT-116 [15]): Active
- Activity (HCT-116 [16]): inactive
- Drug uptake [17]: Not Active
- Activity (HCT-116 [18]): Dose-Dependent Effect
- Drug uptake [19]: Not Active
- Drug uptake [20]: Active
- Drug uptake [21]: Not Active
- Activity (HCT-116 [22]): Dose-Dependent Effect
- Activity (HCT-116 [23]): 27.4%
- inhibition (HCT-116 [24]): Active
- Activity (HCT-116 [25]): 17.63%
- ΔTm (Quadruplex DNA [26]): 16.5 °C
